Compound activity from PubChem.
Sampled rows, rich in hits. Any-hit rate of the full collection: about 1.5%.
NR2E3 ag-1: NR2E3 agonists in two-hybrid cells, primary screen, cell-based, luminescence, CHO-S, Gal4-NCOR/VP16-NR2E3; Photoreceptor-specific nuclear receptor (Homo sapiens), Q9Y5X4; luciferase; inhibition of corepressor binding, % at 3.98 µM; 360,000 compounds, 0.35% hits;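 active = inhibition above the mean of all tested compounds plus 3 SD, cut at about 70% in these data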;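 also: 0% = DMSO with NR2E3 transfected cells and 100% = cells lacking NR2E3 construct; higher means lower luciferase signal from less NR2E3 corepressor binding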
Target sequence (Q9Y5X4 whole entry, looked up, the tested form may be a part): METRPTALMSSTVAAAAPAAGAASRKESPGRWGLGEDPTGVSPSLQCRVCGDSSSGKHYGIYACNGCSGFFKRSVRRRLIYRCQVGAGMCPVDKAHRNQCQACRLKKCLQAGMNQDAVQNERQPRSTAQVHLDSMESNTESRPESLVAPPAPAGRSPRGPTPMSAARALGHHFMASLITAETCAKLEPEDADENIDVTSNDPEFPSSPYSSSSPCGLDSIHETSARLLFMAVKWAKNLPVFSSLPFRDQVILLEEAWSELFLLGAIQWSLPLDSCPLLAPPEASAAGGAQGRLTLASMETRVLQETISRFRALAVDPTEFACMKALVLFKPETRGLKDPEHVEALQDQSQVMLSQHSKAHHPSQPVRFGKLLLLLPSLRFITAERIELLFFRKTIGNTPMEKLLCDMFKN
PG9 Ab binder: binders of HIV-1 gp120 antibody PG9, primary screen, biochemical, TR-FRET. HIV-1 gp120 / PG9 antibody interaction. TR-FRET gp120-PG9 antibody binding. inhibition, % at 6.7 µM. 360,000 compounds, 0.43% hits. AID 624416, 2012; in the data active = inhibition above about 8.5%
Rev-erbA mod: modulators of Rev-erb alpha DNA binding, primary screen, biochemical, FITC-DNA, fluorescence polarization, uHTS; Nuclear receptor subfamily 1 group D member 1 (Homo sapiens), P20393; Rev-erbα–FITC-DNA binding, 90 min; activity, % at 10 µM; 370,000 compounds, 0.79% hits; AID 1259318, 2017;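 active = activity above about 14%, limit read from the data; passing the limit was not always enough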;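 also: 0% = DMSO wells with 35 nM protein and 100% = DMSO wells with 750 nM protein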
NR2E3 ag-2: inhibitors of NR2E3-RetCOR corepressor binding, primary screen, NR2E3 agonist project, biochemical, TR-FRET, GST-NR2E3, biotin-RetCOR; Photoreceptor-specific nuclear receptor (Homo sapiens), Q9Y5X4; 1536-well; inhibition of corepressor binding, % at 4.78 µM; 320,000 compounds, 0.12% hits;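 active = percent inhibition above the cutoff of mean plus 3 SD of all tested compounds, set per screening campaign, cut at about 20% in these data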;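 also: 0% = DMSO wells and 100% = biotin wells as full block of FRET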
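Material: NR2E3–RetCOR corepressor complex | Quantity: 1.35 nM GST-tagged NR2E3 final | Schedule: 5 h at 4 °C | Replication: Singlicate compound wells | Reagent: RetCOR corepressor, biotinylated, 7 nM | Controls: Biotin wells as high control, 0.6% DMSO wells as low control | Signal: TR-FRET, Eu(K)-anti-GST donor, streptavidin-D2 acceptor, ex 340, em 617/671 nm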
NR2E3 agonist cf: NR2E3 agonists, confirmation, biochemical, TR-FRET | activation (reported as inhibition), % at 3.98 µM | cell-free NR2E3 corepressor release, 5 h | shares compounds with NR2E3 ag-2 | AID 2379, 2010 | 360 compounds, 39% hits; in the data active = activation above about 20%
PPARg-NCOR2 ag: agonists of PPARg-NCOR2 corepressor interaction, counter-screen for NR2E3 agonist project, biochemical, TR-FRET; TR-FRET PPARg-NCOR2 coregulator interaction; inhibition, % at 3.98 µM; shares compounds with NR2E3 ag-2; 360 compounds, 45% hits; in the data active = inhibition above about 20%;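 also: 0% = DMSO vehicle and 100% = wells without protein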
PG9 binder conf: binders of anti-gp120 antibody PG9, confirmation, biochemical, TR-FRET; shares compounds with PG9 Ab binder; TR-FRET PG9 antibody binding; inhibition, % at 6.7 µM; 1,500 compounds, 90% hits; AID 651571, 2012; in the data active = inhibition above about 9%
PGV04 counter: binders of control antibody PGV04, counter-screen for PG9 antibody binder project, biochemical, TR-FRET, distinct HIV envelope site. TR-FRET PGV04 antibody-gp120 binding. 1,500 compounds, 95% hits. AID 651604, 2012. shares compounds with PG9 Ab binder. inhibition, % at 6.7 µM; in the data active = inhibition above about 9.5%
Numbers without * were called inactive.

`Cc1cc(=O)oc2cc(OCC(=O)N3CC[C@@]4(O)CCCC[C@H]4C3)c(Cl)cc12` gave NR2E3 ag-1 -7, PG9 Ab binder -1, Rev-erbA mod 6 and NR2E3 ag-2 -2.
`CN(C(=O)c1sc2nc(N3CCOCC3)c3c(c2c1N)CCCC3)c1ccccc1` gave NR2E3 ag-1 -2, PG9 Ab binder 2, Rev-erbA mod 0 and NR2E3 ag-2 7.
For O=C(O)c1cc(-c2cccnc2)nc2ccc(Br)cc12 the results were NR2E3 ag-1 0, PG9 Ab binder 44*, Rev-erbA mod -5, NR2E3 ag-2 56*, NR2E3 agonist cf 58*, PPARg-NCOR2 ag 57*, PG9 binder conf 56* and PGV04 counter 69*.
`CCN(CC)C(=O)c1oc2ccc(S(=O)(=O)N3CCCCCC3)cc2c1C` gave NR2E3 ag-1 -1, PG9 Ab binder 2 and NR2E3 ag-2 4.
`O=C(CSc1nnc(-c2ccc3c(c2)OCO3)n1-c1ccccc1)c1ccc(Cl)cc1` gave NR2E3 ag-1 -12, PG9 Ab binder -2, Rev-erbA mod 4 and NR2E3 ag-2 3.
CN(C(=O)COc1cc(=O)n(C)c2ccccc12)c1ccc(Cl)cc1 was read as NR2E3 ag-1 -8, PG9 Ab binder 1, Rev-erbA mod 2 and NR2E3 ag-2 2.
O=c1c2[nH]c3ccc(Cl)cc3c2ncn1CCN1CCCCC1 was read as NR2E3 ag-1 -36, PG9 Ab binder -2, Rev-erbA mod 1 and NR2E3 ag-2 2.
`CC(C)(C)c1ccc(CNc2nc(-c3ccccn3)nnc2-c2ccccc2)cc1` gave Rev-erbA mod -3.
Screening CCOC(=O)Cn1c(=S)[nH]c2c(oc3ccc(Cl)cc32)c1=O returned NR2E3 ag-1 -17, PG9 Ab binder 16*, Rev-erbA mod 8, NR2E3 ag-2 25*, NR2E3 agonist cf 46*, PPARg-NCOR2 ag 41*, PG9 binder conf 7 and PGV04 counter 9.4*.
`O=C(CSc1nc2ccc(Cl)cc2[nH]1)Nc1ccc2c(c1)CCC2` gave NR2E3 ag-1 -18, PG9 Ab binder -2, Rev-erbA mod 4, NR2E3 ag-2 32*, NR2E3 agonist cf -6 and PPARg-NCOR2 ag -5.
For COCCn1c(C)cc(C(=O)COC(=O)c2cccnc2SC)c1C the results were NR2E3 ag-1 -87, PG9 Ab binder 0 and Rev-erbA mod 5.
Cc1cc(N2C(=O)C(O)=C(C(=O)c3cc4ccccc4o3)C2c2ccc(Br)cc2)no1 (stereo not given) was read as NR2E3 ag-1 -15, PG9 Ab binder 12*, Rev-erbA mod -2, NR2E3 ag-2 24*, NR2E3 agonist cf 25*, PPARg-NCOR2 ag 30*, PG9 binder conf 32* and PGV04 counter 45*.
Screening CC(=O)Nc1ccc(-c2nnc(SCC(=O)Nc3ccc4c(c3)oc3ccccc34)n2C)cc1 returned NR2E3 ag-1 -15, PG9 Ab binder 1, Rev-erbA mod -1 and NR2E3 ag-2 2.
For COC(=O)c1cc(Br)c(=O)n(-c2nccs2)c1 the results were NR2E3 ag-1 4, PG9 Ab binder 28*, Rev-erbA mod 6, NR2E3 ag-2 25*, NR2E3 agonist cf 22*, PPARg-NCOR2 ag 24*, PG9 binder conf 37* and PGV04 counter 50*.
For CCOC(=O)c1c(C)nc(C)c(C(=O)OCC)c1-c1ccc(OC)cc1 the results were NR2E3 ag-1 -16, PG9 Ab binder -1, Rev-erbA mod 1 and NR2E3 ag-2 0.
Cc1ccc[n+](CC(=O)Nc2cc(C(F)(F)F)ccc2Cl)c1 was read as NR2E3 ag-1 0, PG9 Ab binder 0, Rev-erbA mod 0 and NR2E3 ag-2 7.
For O=C(O)C1CCN(c2nc(-c3ccccc3)c3cc(Br)ccc3n2)CC1 the results were NR2E3 ag-1 -59, PG9 Ab binder 15*, Rev-erbA mod 1, NR2E3 ag-2 21*, NR2E3 agonist cf 24*, PPARg-NCOR2 ag 25*, PG9 binder conf 17* and PGV04 counter 36*.
Screening Cc1ccc(C(=O)C2=C(O)C(=O)N(c3ncccn3)C2c2ccc(Cl)cc2)o1 (stereo not given) returned NR2E3 ag-1 5, PG9 Ab binder 19*, Rev-erbA mod -6, NR2E3 ag-2 26*, NR2E3 agonist cf 19, PPARg-NCOR2 ag 15, PG9 binder conf 31* and PGV04 counter 39*.
O=C(C1=C(O)C(=O)N(CC2CCCO2)C1c1ccccc1F)c1ccco1 (stereo not given) was read as NR2E3 ag-1 -16, PG9 Ab binder 9.8*, Rev-erbA mod -2, NR2E3 ag-2 36*, NR2E3 agonist cf 13, PPARg-NCOR2 ag 12, PG9 binder conf 16* and PGV04 counter 20*.
Screening Cc1cccc(C)c1C(O)c1ncc(-c2ccccc2F)[nH]1 (stereo not given) returned NR2E3 ag-1 -43, PG9 Ab binder 1 and Rev-erbA mod -11.
COc1ccccc1CNC(=O)NC1CCN(CC(=O)Nc2ccc3c(c2)OCCO3)CC1 was read as Rev-erbA mod -4.
For O=C(C1=C(O)C(=O)N(CCCN2CCOCC2)C1c1ccc(Cl)cc1)c1cc2ccccc2o1 (stereo not given) the results were PG9 Ab binder 20*, Rev-erbA mod 0, NR2E3 ag-2 30*, NR2E3 agonist cf 28*, PPARg-NCOR2 ag 21*, PG9 binder conf 24* and PGV04 counter 30*.
O=C(O)c1cc(-c2ccc3c(c2)OCO3)nc2ccc(Br)cc12 was read as NR2E3 ag-1 -43, PG9 Ab binder 20*, Rev-erbA mod 0, NR2E3 ag-2 38*, NR2E3 agonist cf 44*, PPARg-NCOR2 ag 55*, PG9 binder conf 28* and PGV04 counter 34*.
For Cc1noc(C)c1CSc1nc2ccccc2[nH]1 the results were NR2E3 ag-1 -12, PG9 Ab binder 1, Rev-erbA mod -2 and NR2E3 ag-2 3.
